These results are taken from ChEMBL document CHEMBL1938394, “Time-dependent slowly-reversible inhibition of monoamine oxidase A by N-substituted 1,2,3,6-tetrahydropyridines” (Bioorg Med Chem, 2011).

SMILES strings stand for the structures.

The target in data set [1] is T1, Amine oxidase [flavin-containing] A (Homo sapiens, UniProt P21397).
T1 sequence (P21397 whole entry): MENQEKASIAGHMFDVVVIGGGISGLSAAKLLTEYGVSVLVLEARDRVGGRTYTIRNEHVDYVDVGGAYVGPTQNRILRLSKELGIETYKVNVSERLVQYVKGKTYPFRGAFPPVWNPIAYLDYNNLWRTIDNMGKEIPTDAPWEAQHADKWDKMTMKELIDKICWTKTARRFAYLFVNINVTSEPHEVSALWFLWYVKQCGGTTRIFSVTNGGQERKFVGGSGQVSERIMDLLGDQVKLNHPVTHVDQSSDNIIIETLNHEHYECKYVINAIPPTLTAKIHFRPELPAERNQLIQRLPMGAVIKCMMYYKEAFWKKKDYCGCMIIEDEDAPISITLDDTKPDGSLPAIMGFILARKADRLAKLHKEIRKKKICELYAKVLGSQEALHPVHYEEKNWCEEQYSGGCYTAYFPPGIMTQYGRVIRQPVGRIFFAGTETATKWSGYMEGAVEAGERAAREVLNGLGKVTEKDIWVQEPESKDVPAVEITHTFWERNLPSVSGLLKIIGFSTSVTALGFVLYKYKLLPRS
Description: Inhibition of human recombinant MAOA expressed in insect cells assessed as oxidation of kynuramine substrate at 50 uM measured after additional substrate added after 90 mins incubation. The note with it: 1.5 h. A digest of the protocol: (§1)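 Recombinant human MAO-A incubated with kynuramine, with or without inhibitor. Product formation followed over time. A second equivalent of substrate (150 µM kynuramine) added at 90 min and fresh enzyme added at 120 min.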

Data set [2] relates to Mus musculus. Description: Neurotoxicity in C57BL/6J mouse assessed as reduction of striatal tyrosine hydroxylase level at 12.5 mg/kg, sc after 72 hrs by ELISA. The note with it: in vivo. Set-up: dose 12.5 mg/kg, route subcutaneous. The data set is classed as toxicity, organism-based. In short, it runs like this: (§2)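 Female C57BL/6J mice aged 3–4 months, single sc dose, 0.9% saline vehicle, killed 72 h post-dose. Striatum homogenised in hot 1% SDS. GFAP or TH measured by detergent-based sandwich ELISA.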

Data set [3] concerns Mus musculus. Description: Neurotoxicity in C57BL/6J mouse assessed as increase of striatal GFAP level at 12.5 mg/kg, sc after 72 hrs by ELISA. In kind it is toxicity, organism-based. Set-up: dose 12.5 mg/kg, route subcutaneous. Particulars: in vivo; call rule not given here. In short, it runs like this:
as §2

Data set [4] addresses T1, Amine oxidase [flavin-containing] A. Description: Inhibition of human recombinant MAOA expressed in insect cells assessed as oxidation of kynuramine substrate at 50 uM measured after additional enzyme added after 120 mins incubation. Particulars: 2 h. In short, it runs like this:
as §1

Data set [5] shares this target. Description: Inhibition of human recombinant MAOA expressed in insect cells assessed as oxidation of kynuramine substrate at 5 uM measured after additional enzyme added after 120 mins incubation. Particulars: 2 h. In short, it runs like this:
(§3)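 Time course of kynuramine oxidation by recombinant human MAO-A at 37 °C in isotonic 0.1 M phosphate pH 7.4 with or without inhibitor. A second portion of substrate (150 μM kynuramine) was added at 90 min and fresh enzyme at 120 min, with product formation followed throughout.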

The species entered for a further data set is Homo sapiens. Description: Selectivity index, ratio of IC50 for human recombinant MAOB to IC50 for human recombinant MAOA. In short, it runs like this:
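MAO-A (0.005 mg/mL; 150 μM kynuramine, 60 min, 37 °C, […]) and MAO-B (0.01 mg/mL; 1000 μM benzylamine, 30 min, 37 °C, perchloric acid stop, benzaldehyde by HPLC-UV at 254 nm) in isotonic 0.1 M phosphate pH 7.4. Inhibitor 0–7000 μM. IC50s from sigmoidal log curves in triplicate. SI = MAO-B IC50 / MAO-A IC50.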

The target in data set [6] is T1, Amine oxidase [flavin-containing] A. Description: Inhibition of human recombinant MAOA expressed in insect cells using kynuramine substrate after 60 mins.
The target is the same in data set [7]. Description: Inhibition of human recombinant MAOA expressed in insect cells assessed as formation of 4-hydroxyquinoline at 5 uM preincubated for 1 hr before kynuramine substrate measured after 1 hr in presence of sodium borohydride. In short, it runs like this: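 MAO-A (0.005 mg/mL) preincubated 60 min at 37 °C with inhibitor in isotonic 0.1 M phosphate pH 7.4. NaBH4 (5 μL of 300 mM stock in water) then added and the mix held 15 min at 0 °C. It was dialyzed overnight at 0 °C, then read at 310 nm with 150 μM kynuramine over 60 min at 37 °C. Controls without inhibitor also got borohydride. n = 3.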

Data set [8] shares this target. Description: Inhibition of human recombinant MAOA expressed in insect cells using kynuramine as substrate by Kitz-Wilson plot analysis. In short, it runs like this:
(§4)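 Recombinant human MAO-A preincubated at 37 °C with inhibitor (2–5 μM) or buffer control for 0, 10, 20, 30 or 40 min before kynuramine (150 μM) was added. Activity read after 30 min as % of control, n = 3. Kitz–Wilson slope replot: Ki from reciprocal of x-intercept, kinact from reciprocal of y-intercept.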

The target is the same in data set [9]. Description: Inhibition of human recombinant MAOA expressed in insect cells assessed as oxidation of kynuramine substrate at 5 uM up to 90 mins. Particulars: 1.5 h. A digest of the protocol:
as §3

The target is the same in data set [10]. Description: Inhibition of human recombinant MAOA expressed in insect cells assessed as formation of 4-hydroxyquinoline at 5 uM preincubated for 1 hr before kynuramine substrate measured after 12 hrs of dialysis. A digest of the protocol:
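MAO-A (0.005 mg/mL) in 0.1 M sodium phosphate pH 7.4 made isotonic with NaCl, preincubated 1 h at 37 °C without substrate with inhibitor (final volume 1 mL), then dialyzed overnight at 0 °C against 250 mL buffer. Activity in dialysate read as product formation at 310 nm with 150 μM kynuramine over 60 min at 37 °C. 4-Hydroxyquinoline quantified by calibration curve. Means ± SD, n = 3.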

Data set [11] shares this target. Description: Noncompetitive inhibition of human recombinant MAO-A assessed as dissociation constant for enzyme-inhibitor-substrate complex by Lineweaver-Burk plot analysis.
The target is the same in data set [12]. Description: Time dependent inhibition of human recombinant MAOA expressed in insect cells using kynuramine as substrate at 5 uM preincubated up to 40 mins before kynuramine substrate addition. A digest of the protocol:
as §4

In data set [13] the target is T2, MAO-A (amine oxidase [flavin-containing] A) (Homo sapiens, UniProt P21397).
T2 sequence (P21397 whole entry): T1 sequence (P21397 whole entry)
Description: Irreversible inhibition of human recombinant MAOA expressed in insect cells using kynuramine as substrate by Kitz-Wilson plot analysis. The note with it: probe kynuramine. A digest of the protocol: as §4

The target in data set [14] is T3, Amine oxidase [flavin-containing] B (Homo sapiens, UniProt P27338).
T3 sequence (P27338 whole entry): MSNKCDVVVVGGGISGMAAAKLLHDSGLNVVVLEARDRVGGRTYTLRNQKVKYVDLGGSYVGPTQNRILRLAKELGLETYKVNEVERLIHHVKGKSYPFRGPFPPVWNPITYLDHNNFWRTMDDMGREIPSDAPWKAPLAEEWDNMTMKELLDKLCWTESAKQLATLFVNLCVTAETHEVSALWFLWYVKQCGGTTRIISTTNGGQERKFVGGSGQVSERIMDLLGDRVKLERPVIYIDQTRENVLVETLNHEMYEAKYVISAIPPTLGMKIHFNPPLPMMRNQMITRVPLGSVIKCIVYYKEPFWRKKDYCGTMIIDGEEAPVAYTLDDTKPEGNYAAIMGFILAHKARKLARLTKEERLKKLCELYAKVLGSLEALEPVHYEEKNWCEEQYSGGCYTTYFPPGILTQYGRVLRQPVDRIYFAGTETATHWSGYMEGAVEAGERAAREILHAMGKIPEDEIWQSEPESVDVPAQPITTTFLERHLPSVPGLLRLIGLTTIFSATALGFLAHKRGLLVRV
Description: Inhibition of human recombinant MAOB expressed in insect cells using benzylamine hydrochloride as substrate after 30 mins. In short, it runs like this: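 Human recombinant MAO-B (0.01 mg/mL) in 0.1 M isotonic phosphate buffer pH 7.4, inhibitor 0–7000 µM, benzylamine 1000 µM final, 30 min at 37 °C. Stopped with perchloric acid; benzaldehyde measured by reverse-phase HPLC with UV 254 nm. IC50 from sigmoidal log dose–response fit; triplicate, mean ± SD.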

Data set [15] deals with T1, Amine oxidase [flavin-containing] A. Description: Noncompetitive inhibition of human recombinant MAO-A assessed as dissociation constant for enzyme-inhibitor complex by Lineweaver-Burk plot analysis.
For data set [16] the target is unchanged. Description: Inhibition of human recombinant MAOA expressed in insect cells assessed as oxidation of kynuramine substrate at 5 uM measured after additional substrate added after 90 mins incubation. The note with it: 1.5 h. In short, it runs like this: as §3
The target is the same in data set [17]. Description: Inhibition of human recombinant MAOA expressed in insect cells assessed as oxidation of kynuramine substrate at 6 mM measured after additional substrate added after 90 mins incubation. The note with it: 1.5 h. In short, it runs like this:
as §1

Data set [18] has the same target. Description: Inhibition of human recombinant MAOA expressed in insect cells assessed as oxidation of kynuramine substrate at 6 mM measured after additional enzyme added after 120 mins incubation. Particulars: 2 h, 6000 µM. A digest of the protocol: as §1
For data set [19] the target is unchanged. Description: Mixed noncompetitive inhibition of human recombinant MAO-A assessed as dissociation constant for enzyme-inhibitor-substrate complex by Lineweaver-Burk plot analysis. A digest of the protocol: (§5)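 Human recombinant MAO-A (0.005 mg/mL) in 0.1 M sodium phosphate pH 7.4 made isotonic with NaCl, 37 °C, 30 min. Initial oxidation rates at four kynuramine levels (50–150 µM) without or with four inhibitor concentrations (range per compound, 5–1000 µM). Ki from Lineweaver–Burk plots and replots by linear regression; triplicate.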

The target is the same in data set [20]. Description: Mixed noncompetitive inhibition of human recombinant MAO-A assessed as dissociation constant for enzyme-inhibitor complex by Lineweaver-Burk plot analysis. In short, it runs like this: as §5
For data set [21] the target is unchanged. Description: Competitive inhibition of human recombinant MAO-A assessed as dissociation constant for enzyme-inhibitor complex by Lineweaver-Burk plot analysis. A digest of the protocol: as §5
For data set [22] the target is unchanged. Description: Competitive inhibition of human recombinant MAO-A assessed as dissociation constant for enzyme-inhibitor-substrate complex by Lineweaver-Burk plot analysis. In short, it runs like this:
as §5

The target is the same in data set [23]. Description: Inhibition of human recombinant MAOA expressed in insect cells assessed as oxidation of kynuramine substrate at 2 mM measured after additional enzyme added after 120 mins incubation. Particulars: 2 h, 2000 µM. In short, it runs like this: as §1
Data set [24] has the same target. Description: Inhibition of human recombinant MAOA expressed in insect cells assessed as oxidation of kynuramine substrate at 2 mM measured after additional substrate added after 90 mins incubation. Particulars: 1.5 h. In short, it runs like this: as §1

Regarding `CN1CC=C(c2ccccc2)CC1`, the “inhibition (INH)” value in [1] and in data set [4] was “Active” in each case. The Activity result in the data set on Mus musculus [2] and in the data set with Mus musculus [3] was “Toxic” each time.

With `Clc1ccc(OCCCN2CC=CCC2)c(Cl)c1`, the “inhibition (INH)” value in data set [5], in data set [7], in data set [9], in [10] and in [16] was “Active” throughout. The Ratio IC50 in the data set listed under Homo sapiens worked out at 25.4. Also, the IC50 came to 2.6 µM in data set [6] and 66.4 µM in data set [14]. The Ki was found to be 7.4 µM in data set [8], 0.9 µM in data set [11] and 2.2 µM in data set [15]. In addition, in data set [12], the TDI result was “Active”. Moreover, the kinact in [13] was 0.002 s⁻¹.

For `CC1=CCN(CCc2ccccc2)CC1`, the “inhibition (INH)” value in [17] and in data set [18] was “Active” in each case. Moreover, the Ratio IC50 in the data set listed under Homo sapiens came out at 2. In addition, the IC50 was 623 µM in [6] and 1250 µM in data set [14]. For the same molecule, the Ki in [19] came to 2590 µM; in [20] it was 408 µM.

For `c1ccc(CCN2CCCCC2)cc1` [1-PHENETHYLPIPERIDINE], the Ki in data set [21] came out at 121 µM; in data set [22], 3680 µM. Also, the Ratio IC50 in the data set listed under Homo sapiens worked out at 1. For the same molecule, the IC50 in [6] turned out to be 757 µM; in data set [14], 762 µM. Moreover, the “inhibition (INH)” value in data set [23] and in [24] was “Active” each time.
